Measurements as given in ChEMBL document CHEMBL4145441, “Discovery of N-(5-((5-chloro-4-((2-(isopropylsulfonyl)phenyl)amino)pyrimidin-2-yl)amino)-4-methoxy-2-(4-methyl-1,4-diazepan-1-yl)phenyl)acrylamide (CHMFL-ALK/EGFR-050) as a potent ALK/EGFR dual kinase inhibitor capable of overcoming a variety of ALK/EGFR associated drug resistant mutants in NSCLC” (Eur J Med Chem, 2017).

Tests used:
[1] = Antiproliferative activity against mouse BAF3 cells after 72 hrs by CellTiter-Glo assay; type: cell-based
[2] = Antiproliferative activity against CHL cells after 72 hrs by CellTiter-Glo assay; type: cell-based, Cricetulus griseus; conditions: chinese hamster
[3] = Antiproliferative activity against CHO cells after 72 hrs by CellTiter-Glo assay; type: cell-based, Cricetulus griseus; conditions: chinese hamster
NCI-H3122 [4] = assay: Antiproliferative activity against human NCI-H3122 cells harboring EML4-fused ALK varian1 after 72 hrs by CellTiter-Glo assay; type: functional; conditions: NCI-H3122, 72 h
How it was run: (§1)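 Antiproliferative GI50 against H1975 and H3122 cells; each GI50 value obtained from triplicate testing.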

NCI-H1975 [5] = assay: Growth inhibition of human NCI-H1975 cells after 72 hrs by CellTiter-Glo assay; type: functional; conditions: NCI-H1975, 72 h; how it was run: as §1
NCI-H3122 [6] = assay: Growth inhibition of human NCI-H3122 cells after 72 hrs by CellTiter-Glo assay; type: functional; conditions: NCI-H3122, 72 h; how it was run: as §1
[7] = test system: Epidermal growth factor receptor (Homo sapiens), P00533 [T790M]; assay: Inhibition of TEL-fused EGFR T790M mutant (unknown origin) expressed in mouse BAF3 cells assessed as decrease in cell proliferation after 72 hrs by CellTiter-Glo assay; type: cell-based
Chain of Epidermal growth factor receptor (Homo sapiens), P00533 [T790M] (P00533 whole entry T790M, the tested form may be a part): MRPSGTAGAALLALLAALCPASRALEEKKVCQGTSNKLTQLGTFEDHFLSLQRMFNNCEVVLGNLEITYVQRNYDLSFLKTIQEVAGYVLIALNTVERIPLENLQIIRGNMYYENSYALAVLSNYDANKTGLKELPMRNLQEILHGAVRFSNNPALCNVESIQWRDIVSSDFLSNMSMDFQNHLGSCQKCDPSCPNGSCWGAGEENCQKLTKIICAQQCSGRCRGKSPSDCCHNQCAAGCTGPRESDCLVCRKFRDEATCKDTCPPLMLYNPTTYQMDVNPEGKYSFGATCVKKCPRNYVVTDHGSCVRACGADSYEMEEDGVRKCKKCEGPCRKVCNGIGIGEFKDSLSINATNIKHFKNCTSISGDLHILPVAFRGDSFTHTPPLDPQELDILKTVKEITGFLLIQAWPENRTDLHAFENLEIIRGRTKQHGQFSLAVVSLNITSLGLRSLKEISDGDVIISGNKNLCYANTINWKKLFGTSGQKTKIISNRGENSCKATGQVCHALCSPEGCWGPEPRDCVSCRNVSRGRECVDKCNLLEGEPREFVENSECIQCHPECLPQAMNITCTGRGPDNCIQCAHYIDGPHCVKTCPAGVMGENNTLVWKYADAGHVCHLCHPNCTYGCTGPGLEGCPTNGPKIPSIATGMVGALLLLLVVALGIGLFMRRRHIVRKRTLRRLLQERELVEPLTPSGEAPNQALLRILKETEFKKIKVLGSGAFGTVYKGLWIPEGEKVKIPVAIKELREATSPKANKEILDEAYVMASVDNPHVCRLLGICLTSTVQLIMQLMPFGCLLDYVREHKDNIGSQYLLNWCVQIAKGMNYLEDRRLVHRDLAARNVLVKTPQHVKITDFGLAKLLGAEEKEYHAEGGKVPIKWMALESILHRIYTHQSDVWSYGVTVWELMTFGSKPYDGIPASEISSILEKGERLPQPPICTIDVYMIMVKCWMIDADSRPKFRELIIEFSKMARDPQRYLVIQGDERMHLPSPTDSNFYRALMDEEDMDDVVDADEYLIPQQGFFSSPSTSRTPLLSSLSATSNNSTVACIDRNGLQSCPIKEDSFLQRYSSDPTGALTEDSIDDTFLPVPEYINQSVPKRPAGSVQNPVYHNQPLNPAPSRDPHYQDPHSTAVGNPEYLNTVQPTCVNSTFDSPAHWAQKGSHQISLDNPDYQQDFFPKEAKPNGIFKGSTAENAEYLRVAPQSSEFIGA

[8] = molecular target: T1, Epidermal growth factor receptor (Homo sapiens, UniProt P00533); assay: Inhibition of TEL-fused EGFR (unknown origin) expressed in mouse BAF3 cells assessed as decrease in cell proliferation after 72 hrs by CellTiter-Glo assay; type: cell-based
T1 sequence (P00533 whole entry, the tested form may be a part): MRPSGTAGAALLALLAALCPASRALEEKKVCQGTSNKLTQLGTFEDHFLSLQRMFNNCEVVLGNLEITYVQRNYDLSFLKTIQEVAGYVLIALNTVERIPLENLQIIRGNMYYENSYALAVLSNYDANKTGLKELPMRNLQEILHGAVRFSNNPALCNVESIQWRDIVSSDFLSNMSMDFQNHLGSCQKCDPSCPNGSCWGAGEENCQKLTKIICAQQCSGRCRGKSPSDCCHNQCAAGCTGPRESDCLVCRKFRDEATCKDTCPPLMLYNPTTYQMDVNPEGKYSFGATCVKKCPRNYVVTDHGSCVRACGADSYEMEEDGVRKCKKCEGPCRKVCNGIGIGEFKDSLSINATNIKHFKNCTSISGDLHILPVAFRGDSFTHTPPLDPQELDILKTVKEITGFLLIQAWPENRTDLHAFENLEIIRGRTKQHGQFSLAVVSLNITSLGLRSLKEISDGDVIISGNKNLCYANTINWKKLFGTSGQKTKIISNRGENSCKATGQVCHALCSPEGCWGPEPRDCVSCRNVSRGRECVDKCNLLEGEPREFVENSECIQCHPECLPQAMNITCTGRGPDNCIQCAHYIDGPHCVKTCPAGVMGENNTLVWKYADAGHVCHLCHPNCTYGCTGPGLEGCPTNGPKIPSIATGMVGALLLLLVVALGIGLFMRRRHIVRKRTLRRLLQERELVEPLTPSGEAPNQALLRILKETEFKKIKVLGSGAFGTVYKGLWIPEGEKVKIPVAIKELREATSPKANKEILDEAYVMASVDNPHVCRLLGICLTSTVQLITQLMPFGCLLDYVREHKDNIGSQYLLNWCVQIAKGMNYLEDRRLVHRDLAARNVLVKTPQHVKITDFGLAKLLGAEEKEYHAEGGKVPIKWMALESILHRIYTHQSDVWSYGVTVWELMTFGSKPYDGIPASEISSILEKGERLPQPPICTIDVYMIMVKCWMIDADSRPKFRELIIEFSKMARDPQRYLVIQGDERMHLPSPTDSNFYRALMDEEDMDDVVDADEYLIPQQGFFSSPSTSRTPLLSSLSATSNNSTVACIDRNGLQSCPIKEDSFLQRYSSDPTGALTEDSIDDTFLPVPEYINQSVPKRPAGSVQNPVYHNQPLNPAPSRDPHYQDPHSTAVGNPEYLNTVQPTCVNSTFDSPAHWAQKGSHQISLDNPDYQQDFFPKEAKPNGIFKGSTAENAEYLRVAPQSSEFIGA

NCI-H2122 = assay: Antiproliferative activity against human NCI-H2122 cells harboring wild-type EGFR after 72 hrs by CellTiter-Glo assay; type: functional; conditions: NCI-H2122, 72 h
[9] = test system: Epidermal growth factor receptor (Homo sapiens), P00533 [C797S]; assay: Inhibition of TEL-fused EGFR C797S mutant (unknown origin) expressed in mouse BAF3 cells assessed as decrease in cell proliferation after 72 hrs by CellTiter-Glo assay; type: cell-based
Chain of Epidermal growth factor receptor (Homo sapiens), P00533 [C797S] (P00533 whole entry C797S, the tested form may be a part): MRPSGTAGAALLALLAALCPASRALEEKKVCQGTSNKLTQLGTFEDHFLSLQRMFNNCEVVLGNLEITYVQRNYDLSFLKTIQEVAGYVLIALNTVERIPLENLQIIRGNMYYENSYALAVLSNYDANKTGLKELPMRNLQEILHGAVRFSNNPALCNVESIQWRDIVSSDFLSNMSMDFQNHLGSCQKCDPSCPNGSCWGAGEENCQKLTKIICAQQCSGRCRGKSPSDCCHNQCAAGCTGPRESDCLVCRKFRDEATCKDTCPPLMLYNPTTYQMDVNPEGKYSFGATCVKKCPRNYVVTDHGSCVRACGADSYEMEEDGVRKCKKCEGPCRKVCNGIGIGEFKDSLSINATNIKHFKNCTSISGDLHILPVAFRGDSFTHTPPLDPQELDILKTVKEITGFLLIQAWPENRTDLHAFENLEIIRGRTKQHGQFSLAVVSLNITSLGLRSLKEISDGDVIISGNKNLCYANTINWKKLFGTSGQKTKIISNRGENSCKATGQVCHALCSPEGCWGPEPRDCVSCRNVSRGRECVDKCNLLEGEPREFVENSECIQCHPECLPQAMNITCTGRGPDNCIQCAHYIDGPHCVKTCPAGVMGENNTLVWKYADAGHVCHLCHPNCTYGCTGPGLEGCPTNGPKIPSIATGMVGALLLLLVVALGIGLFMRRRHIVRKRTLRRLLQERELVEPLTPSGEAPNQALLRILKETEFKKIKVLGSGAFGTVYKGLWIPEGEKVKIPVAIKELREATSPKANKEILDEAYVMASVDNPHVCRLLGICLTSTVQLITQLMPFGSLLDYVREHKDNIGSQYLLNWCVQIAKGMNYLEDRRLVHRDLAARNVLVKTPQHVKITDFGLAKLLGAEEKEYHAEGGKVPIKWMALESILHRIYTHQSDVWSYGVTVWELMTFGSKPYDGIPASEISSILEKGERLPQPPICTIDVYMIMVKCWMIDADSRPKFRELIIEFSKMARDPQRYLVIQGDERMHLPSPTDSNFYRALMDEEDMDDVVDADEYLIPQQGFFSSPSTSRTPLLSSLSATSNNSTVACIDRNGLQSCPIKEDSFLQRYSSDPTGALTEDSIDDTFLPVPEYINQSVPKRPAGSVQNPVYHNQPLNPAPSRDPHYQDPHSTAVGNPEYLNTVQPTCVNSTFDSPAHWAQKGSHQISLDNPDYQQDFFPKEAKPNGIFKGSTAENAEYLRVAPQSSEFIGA

NCI-H1355 = assay: Antiproliferative activity against human NCI-H1355 cells harboring wild-type EGFR after 72 hrs by CellTiter-Glo assay; type: functional; conditions: NCI-H1355, 72 h
[10] = test system: Epidermal growth factor receptor (Homo sapiens), P00533 [L858R]; assay: Inhibition of full length EGFR L858R mutant (unknown origin) expressed in mouse BAF3 cells assessed as decrease in cell proliferation after 72 hrs by CellTiter-Glo assay; type: cell-based
PC-9 = assay: Antiproliferative activity against human PC9 cells harboring EGFR del19 mutant after 72 hrs by CellTiter-Glo assay; type: functional; conditions: PC-9, 72 h
HCC827 = assay: Antiproliferative activity against human HCC827 cells harboring EGFR del19 mutant after 72 hrs by CellTiter-Glo assay; type: functional; conditions: HCC827, 72 h
A549 = assay: Antiproliferative activity against human A549 cells harboring wild-type EGFR after 72 hrs by CellTiter-Glo assay; type: functional; conditions: A549, 72 h
NCI-H1975 [11] = assay: Antiproliferative activity against human NCI-H1975 cells harboring EGFR L858R/T790M mutant after 72 hrs by CellTiter-Glo assay; type: functional; conditions: NCI-H1975, 72 h; how it was run: as §1
NCI-H3255 = assay: Antiproliferative activity against human H3255 cells harboring EGFR L858R mutant after 72 hrs by CellTiter-Glo assay; type: functional; conditions: NCI-H3255, 72 h
[12] = test system: Epidermal growth factor receptor (Homo sapiens), P00533 [L858R,T790M,C797S]; assay: Inhibition of full length EGFR L858R/T790M/C797S mutant (unknown origin) expressed in mouse BAF3 cells assessed as decrease in cell proliferation after 72 hrs by CellTiter-Glo assay; type: cell-based
NCI-H2228 = assay: Antiproliferative activity against human NCI-H2228 cells harboring EML4-fused ALK varian3 after 72 hrs by CellTiter-Glo assay; type: functional; conditions: NCI-H2228, 72 h
[13] = test system: Epidermal growth factor receptor (Homo sapiens), P00533 [L858R,T790M]; assay: Inhibition of full length EGFR L858R/T790M mutant (unknown origin) expressed in mouse BAF3 cells assessed as decrease in cell proliferation after 72 hrs by CellTiter-Glo assay; type: cell-based
Chain of Epidermal growth factor receptor (Homo sapiens), P00533 [L858R,T790M] (P00533 whole entry T790M/L858R, looked up): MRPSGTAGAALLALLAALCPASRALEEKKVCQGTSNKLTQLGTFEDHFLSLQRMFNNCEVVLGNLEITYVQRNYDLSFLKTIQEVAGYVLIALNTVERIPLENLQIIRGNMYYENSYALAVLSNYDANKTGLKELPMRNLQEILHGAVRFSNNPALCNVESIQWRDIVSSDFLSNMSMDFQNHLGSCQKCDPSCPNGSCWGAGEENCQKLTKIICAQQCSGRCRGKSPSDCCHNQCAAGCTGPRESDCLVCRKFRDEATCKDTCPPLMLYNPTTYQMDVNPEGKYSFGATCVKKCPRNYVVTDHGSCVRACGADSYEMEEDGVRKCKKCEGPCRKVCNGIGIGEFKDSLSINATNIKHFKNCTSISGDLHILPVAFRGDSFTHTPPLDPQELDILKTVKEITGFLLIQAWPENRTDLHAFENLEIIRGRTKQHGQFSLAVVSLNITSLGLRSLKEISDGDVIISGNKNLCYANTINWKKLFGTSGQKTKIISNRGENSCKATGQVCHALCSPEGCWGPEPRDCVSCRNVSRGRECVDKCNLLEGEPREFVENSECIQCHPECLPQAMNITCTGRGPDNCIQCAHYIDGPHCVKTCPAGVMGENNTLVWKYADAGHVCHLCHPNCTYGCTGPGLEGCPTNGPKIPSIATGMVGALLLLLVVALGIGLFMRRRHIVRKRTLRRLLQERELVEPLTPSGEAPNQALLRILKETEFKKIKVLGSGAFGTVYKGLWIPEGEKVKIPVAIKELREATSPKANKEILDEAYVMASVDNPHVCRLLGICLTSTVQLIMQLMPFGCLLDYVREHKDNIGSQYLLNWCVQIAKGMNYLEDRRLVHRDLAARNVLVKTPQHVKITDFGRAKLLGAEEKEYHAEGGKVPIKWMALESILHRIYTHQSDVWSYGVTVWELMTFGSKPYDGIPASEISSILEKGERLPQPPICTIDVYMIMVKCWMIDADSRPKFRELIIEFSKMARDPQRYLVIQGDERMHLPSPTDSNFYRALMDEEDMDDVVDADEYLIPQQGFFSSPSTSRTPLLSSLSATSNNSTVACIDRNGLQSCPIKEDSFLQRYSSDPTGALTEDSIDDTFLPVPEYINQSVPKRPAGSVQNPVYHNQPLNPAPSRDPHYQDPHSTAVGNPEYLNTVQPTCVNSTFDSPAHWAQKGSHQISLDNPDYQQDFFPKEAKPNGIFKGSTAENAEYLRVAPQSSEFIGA

[14] = molecular target: T1, Epidermal growth factor receptor; assay: Inhibition of full length EGFR del19 mutant (unknown origin) expressed in mouse BAF3 cells assessed as decrease in cell proliferation after 72 hrs by CellTiter-Glo assay; type: cell-based

| SMILES | GI50 (NCI-H1975 [5]) | GI50 (NCI-H3122 [6]) | other results |
| --- | --- | --- | --- |
| C[C@@H](Oc1cc(-c2cnn(C3CCNCC3)c2)cnc1N)c1c(Cl)ccc(F)c1Cl [CRIZOTINIB] |  |  | GI50 at 72 h [1]: 1100 nM; GI50 at 72 h [2]: 450 nM; GI50 at 72 h [3]: 3200 nM; GI50 (NCI-H3122 [4]): 37 nM |
| C=CC(=O)Nc1cc(Nc2ncc(Cl)c(Nc3ccccc3C#N)n2)c(OC)cc1N1CCOCC1 | 1200 nM | 370 nM |  |
| C=CC(=O)Nc1cc(Nc2ncc(Cl)c(NC3CC3)n2)c(OC)cc1N1CCN(C)CC1 | > 10000 nM | 3200 nM |  |
| C=CC(=O)Nc1cc(Nc2ncc(Cl)c(Nc3ccccc3C#N)n2)c(OC)cc1N1CCN(CC)CC1 | 440 nM | 110 nM |  |
| C=CC(=O)Nc1cc(Nc2ncc(Cl)c(Nc3ccccc3S(=O)(=O)C(C)C)n2)ccc1N1CCC(N2CCN(C)CC2)CC1 | 7100 nM | 4900 nM |  |
| C=CC(=O)Nc1cc(Nc2ncc(Cl)c(Nc3cccc(C(F)(F)F)c3)n2)c(OC)cc1N1CCN(C)CC1 | 260 nM | 770 nM |  |
| C=CC(=O)Nc1cc(Nc2ncc(Cl)c(N(C)c3cccc(C(F)(F)F)c3)n2)c(OC)cc1N1CCN(C)CC1 | 1800 nM | 3600 nM |  |
| C=CC(=O)Nc1cc(Nc2ncc(Cl)c(Nc3ccccc3C#N)n2)c(OC)cc1N1CCN(C(C)C)CC1 | 430 nM | 110 nM |  |
| C=CC(=O)Nc1cc(Nc2ncc(Cl)c(Nc3ccccc3NC(=O)C(C)(C)C)n2)c(OC)cc1N1CCN(C)CC1 | 950 nM | 6500 nM |  |
| C=CC(=O)Nc1cc(Nc2ncc(Cl)c(Nc3ccccc3S(=O)(=O)C(C)C)n2)c(OC)cc1N1CCOCC1 | 1200 nM | < 0.3 nM |  |
| C=CC(=O)Nc1cc(Nc2ncc(Cl)c(Nc3ccccc3P(C)(C)=O)n2)c(OC)cc1N1CCN(S(C)(=O)=O)CC1 | 890 nM | 800 nM |  |
| COc1cc(N2CCC(N3CCN(C)CC3)CC2)ccc1Nc1ncc(Cl)c(Nc2ccccc2S(=O)(=O)C(C)C)n1 |  |  | GI50 [7]: 420 nM; GI50 [8]: 560 nM |
| CCC(=O)Nc1cc(Nc2ncc(Cl)c(Nc3ccccc3S(=O)(=O)C(C)C)n2)c(OC)cc1N1CCCN(C)CC1 |  |  | GI50 at 72 h [1]: 7100 nM; GI50 at 72 h [2]: 1300 nM; GI50 [7]: 800 nM; GI50 (NCI-H2122): 3300 nM; GI50 [9]: 360 nM; GI50 (NCI-H1355): 2200 nM; GI50 [10]: 370 nM; GI50 (PC-9): 340 nM; GI50 at 72 h [3]: 3600 nM; GI50 (HCC827): 2600 nM; GI50 (A549): 1200 nM; GI50 (NCI-H1975 [11]): 700 nM; GI50 (NCI-H3255): 830 nM; GI50 [12]: 1700 nM; GI50 (NCI-H2228): 100 nM; GI50 [8]: 1500 nM; GI50 (NCI-H3122 [4]): < 0.3 nM; GI50 [13]: 290 nM; GI50 [14]: 270 nM |
| C=CC(=O)Nc1cc(Nc2ncc(Cl)c(Nc3ccccc3P(C)(C)=O)n2)c(OC)cc1N1CCOCC1 | 780 nM | 360 nM |  |
| C=CC(=O)Nc1cccc(Oc2nc(Nc3ccc(N4CCN(C)CC4)cc3OC)ncc2Cl)c1 |  |  | GI50 at 72 h [2]: 4400 nM; GI50 [7]: 2.1 nM; GI50 (NCI-H2122): 5700 nM; GI50 [9]: 890 nM; GI50 (NCI-H1355): 5300 nM; GI50 (PC-9): 27 nM; GI50 at 72 h [3]: 3900 nM; GI50 (HCC827): 7.4 nM; GI50 (A549): > 10000 nM; GI50 (NCI-H1975 [11]): 56 nM; GI50 (NCI-H3255): 390 nM |
| C=CC(=O)Nc1cc(Nc2ncc(Cl)c(Nc3ccccc3S(=O)(=O)C(C)C)n2)c(OC)cc1N1CCCCC1 | 240 nM | 29 nM |  |
| C=CC(=O)Nc1cc(Nc2ncc(Cl)c(Nc3ccccc3C(=O)NC)n2)c(OC)cc1N1CCN(C(C)=O)CC1 | 250 nM | 12 nM |  |
| C=CC(=O)Nc1cc(Nc2ncc(Cl)c(Nc3ccccc3S(=O)(=O)C(C)C)n2)c(OC(C)C)cc1N1CCN(CC)CC1 | 300 nM | < 0.3 nM |  |

Second part, led by results:

| GI50 (NCI-H1975 [5]) | GI50 (NCI-H3122 [6]) | SMILES | other results |
| --- | --- | --- | --- |
| 31 nM | 11 nM | C=CC(=O)Nc1cc(Nc2ncc(Cl)c(Nc3ccccc3S(=O)(=O)N(C)C)n2)c(OC)cc1N1CCN(C)CC1 |  |
| 120 nM | 18 nM | C=CC(=O)Nc1cc(Nc2ncc(Cl)c(Nc3ccccc3C(=O)NC)n2)c(OC)cc1N1CCN(C2CCN(C)CC2)CC1 |  |
| 27 nM |  | C=CC(=O)Nc1cc(Nc2ncc(C)c(Nc3ccccc3S(=O)(=O)C(C)C)n2)c(OC)cc1N1CCC(N2CCN(C)CC2)CC1 |  |
| 190 nM | 41 nM | C=CC(=O)Nc1cc(Nc2nccc(Nc3ccccc3S(=O)(=O)C(C)C)n2)c(OC)cc1N1CCN(CC)CC1 |  |
| 25 nM |  | C=CC(=O)Nc1cc(Nc2ncc(Cl)c(Nc3ccccc3S(=O)(=O)C(C)C)n2)c(OC)cc1N1CCN(C(C)C)CC1 |  |
| 130 nM | 2900 nM | C=CC(=O)Nc1cc(Nc2ncc(Cl)c(Nc3c(F)cccc3F)n2)c(OC)cc1N1CCN(C)CC1 |  |
| 220 nM | 270 nM | C=CC(=O)Nc1cc(Nc2ncc(Cl)c(NCc3cccs3)n2)c(OC)cc1N1CCN(C)CC1 |  |
| 200 nM | 98 nM | C=CC(=O)Nc1cc(Nc2ncc(Cl)c(Nc3ccccc3C#N)n2)c(OC)cc1N1CCC(N2CCN(C)CC2)CC1 |  |
| 40 nM |  | C=CC(=O)Nc1cc(Nc2ncc(Cl)c(Nc3ccccc3S(=O)(=O)C(C)C)n2)c(OC)cc1N1CCN(S(C)(=O)=O)CC1 |  |
| 26 nM | 37 nM | C=CC(=O)Nc1cc(Nc2ncc(Cl)c(Nc3ccccc3P(C)(C)=O)n2)c(OC)cc1N1CCN(CC)CC1 |  |
| 43 nM | 33 nM | C=CC(=O)Nc1cc(Nc2ncc(Cl)c(Nc3ccccc3S(=O)(=O)C(C)C)n2)c(OC)cc1N1CCN(C)CC1 |  |
| 77 nM |  | C=CC(=O)Nc1cc(Nc2ncc(Cl)c(Nc3ccccc3S(=O)(=O)C(C)C)n2)c(OC)cc1N1CCN(C2CCCCC2)CC1 |  |
| 220 nM | 140 nM | C=CC(=O)Nc1cc(Nc2ncc(Cl)c(Nc3ccccc3P(C)(C)=O)n2)c(OC)cc1N1CCC(N(C)C)CC1 |  |
| 41 nM |  | C=CC(=O)Nc1cc(Nc2ncc(Cl)c(Nc3ccccc3S(=O)(=O)C(C)C)n2)c(OC)cc1N1CCN(CCOC)CC1 |  |
| 100 nM | 300 nM | C=CC(=O)Nc1cc(Nc2ncc(Cl)c(Nc3ccc(F)c(Cl)c3)n2)c(OC)cc1N1CCN(C)CC1 |  |
| 43 nM | 2 nM | C=CC(=O)Nc1cc(Nc2ncc(C)c(Nc3ccccc3S(=O)(=O)C(C)C)n2)c(OC)cc1N1CCN(CC)CC1 |  |
| 41 nM | 78 nM | C=CC(=O)Nc1cc(Nc2ncc(Cl)c(Nc3ccccc3P(C)(C)=O)n2)c(OC)cc1N1CCC(N2CCCCC2)CC1 |  |
| 50 nM | 3.5 nM | C=CC(=O)Nc1cc(Nc2ncc(Cl)c(Nc3ccccc3C(=O)NC)n2)c(OC)cc1N1CCN(C)CC1 |  |
| 79 nM | 4.5 nM | C=CC(=O)Nc1cc(Nc2ncc(Cl)c(Nc3ccccc3C(=O)NC)n2)c(OC)cc1N1CCN(C(C)C)CC1 |  |
| 23 nM |  | C=CC(=O)Nc1cc(Nc2ncc(Cl)c(Nc3ccccc3S(=O)(=O)C(C)C)n2)c(OC)cc1N1CCC(N2CCN(C)CC2)CC1 |  |
